The species entered for assay [1] is Mus musculus. Put plainly: Analgesic activity as percentage analgesic efficacy on male albino Swiss-Webster mice with the hotplate test; Inactive. It is filed as functional. In outline:
(§1)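 Hot-plate test at 52.5 ± 0.1 °C, 45 s cutoff, compound dosed at its maximal nontoxic dose (the highest dose giving no visible behavioural change to blinded observers). Efficacy = (maximum reaction time − pretest time) / the same difference for morphine-HCl 8 mg/kg sc × 100.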

For assay [2], the target named is Muscarinic acetylcholine receptor (Mus musculus) (UniProt Q920H4+Q9ERZ4+P12657+P32211+Q9ERZ3). In words: Analgesic activity after subcutaneous administration in male albino Swiss-Webster mice with the hotplate test. It is filed as functional, organism-based. In outline:
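Mouse hot-plate test, plate held at 52.5 ± 0.1 °C with a 45 s cutoff. Drug given subcutaneously, 8 to 20 mice per test. Potency expressed as ED50.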

Assay [3] is filed under the species Mus musculus. In words: Analgesic activity as percentage analgesic efficacy on male albino swiss-webster mice with the hotplate test. It is filed as functional. More on the design: concentration or dose not given beside the values. In outline:
as §1

Assay [4] has as its target Muscarinic acetylcholine receptor. In words: Binding affinity for [3H]QNB in membrane preparations from rat brain tissue. In outline:
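[3H]QNB binding to rat brain membrane preparations. pKi calculated with the LIGAND program, mean of at least three experiments.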

For assay [5], the species on record is Mus musculus. In words: The compound was evaluated for the analgesic activity as percentage analgesic efficacy on male albino Swiss-Webster mice with the hotplate test; inactive. The assay is classed as functional, organism-based. In outline: as §1
Assay [6] is filed under the species Mus musculus. In words: The compound was evaluated for the analgesic activity as percentage analgesic efficacy on male albino Swiss-Webster mice with the hotplate test;Inactive. It is filed as functional, organism-based. In outline: as §1

Each structure is given as a SMILES string. Calls of active or inactive are those of the source.

On to `CC(C(=O)OCCCN(C)C)c1ccc(Br)cc1` (configuration not stated), for which the Analgesic efficacy entry in the assay listed under Mus musculus [1] is “inactive”. What is called ED50 is the dose that gives a 50% effect, or the effect in half of the subjects. With `CC(C(=O)OC1CC2CCC(C1)N2C)c1ccsc1` (configuration not stated), the 50% effect level in assay [2] (ED50) was put at a dose of 22 mg/kg. In addition, the Analgesic efficacy in the assay listed under Mus musculus [3] was determined as 44%. Molecule `CN1CCC(OC(=O)C(CO)c2ccc(Cl)cc2)CC1` (configuration not stated) displayed an ED50 in assay [2] of 5 mg/kg. Also, the Analgesic efficacy in the assay filed under Mus musculus [3] was 26%.

For the molecule `CCN(CC)CC#CCOC(=O)C(C)c1ccc(Br)cc1` (configuration not stated), in the assay listed under Mus musculus [1], the Analgesic efficacy result was “inactive”.

Consider `CC(C(=O)OC1CCN(C)CC1)c1ccc(Br)cc1` (configuration not stated), for which, in the assay filed under Mus musculus [1], the Analgesic efficacy result is “inactive”. Take `CC(C(=O)OC1CC2CCC(C1)N2C)c1ccc(Br)cc1` (single isomer, unassigned; (+)): the ED50 in assay [2] was determined as 17 mg/kg. This molecule also showed an Analgesic efficacy in the assay listed under Mus musculus [3] of 92%. Taken in the same sequence, the figures for `C[C@H](C(=O)OC1CC2CCC(C1)N2C)c1ccccc1` (some centres not stated) were 3.1 mg/kg and 29%.

`CN1[C@@H]2CC[C@H]1C[C@H](OC(=O)[C@@H](CO)c1ccccc1)C2` came in with an ED50 in assay [2] of 0.7 mg/kg. In the assay listed under Mus musculus [3], the Analgesic efficacy came out at 41%. As to `CN1C2CCC1CC(OC(=O)Cc1ccc(Br)cc1)C2` (configuration not stated), the Analgesic efficacy entry in the assay filed under Mus musculus [1] is “inactive”.

In assay [2], `CC(C(=O)OC1CC2CCC(C1)N2C)c1ccc(Cl)cc1.O=C(O)/C=C\C(=O)O` (configuration not stated) returned an ED50 of 36 mg/kg. Further, the Analgesic efficacy in the assay filed under Mus musculus [3] came to 83%. The “Log Ki” value in assay [4] is listed as -7.02.

For the molecule `CN1C2CCC1CC(OC(=O)Cc1ccccc1)C2` (configuration not stated), in the assay listed under Mus musculus [1], the Analgesic efficacy result was “inactive”. On the same count and under the same terms, to `CCN(CC)CCOC(=O)C(CO)c1ccc(Cl)cc1` (configuration not stated) belongs “inactive”.

Regarding `CC(C(=O)OC1CC2CCC(C1)N2C)c1ccc(Br)cc1.O=C(O)/C=C\C(=O)O` (racemic), in assay [4], the “Log Ki” value is listed as -6.96. On to `CCN(CC)CC#CCOC(=O)C(CO)c1ccccc1.O=C(O)C(Oc1ccccc1)C(Oc1ccccc1)C(=O)O` (configuration not stated), for which, in the assay filed under Mus musculus [1], the Analgesic efficacy result was “inactive”. In assay [2], `CC(C(=O)OC1CC2CCC(C1)N2C)c1ccc(C(F)(F)F)cc1` (configuration not stated) returned an ED50 of 31 mg/kg. The same molecule showed an Analgesic efficacy in the assay listed under Mus musculus [3] of 26%.

On to `CN1C2CCC1CC(OC(=O)C(Cl)c1ccccc1)C2` (configuration not stated), for which the Analgesic efficacy result in the assay filed under Mus musculus [1] is “inactive”.

For `CN1C2CCC1CC(OC(=O)C(CO)c1ccc(Cl)cc1)C2` (configuration not stated), in assay [2], the ED50 worked out at 0.6 mg/kg. The molecule also gave an Analgesic efficacy in the assay listed under Mus musculus [3] of 37%.

Consider `CC(C(=O)OC1CC2CCC(C1)N2C)c1cccc(Cl)c1` (configuration not stated), for which the ED50 in assay [2] is 37 mg/kg. This molecule had an Analgesic efficacy in the assay listed under Mus musculus [3] of 71%. For the molecule `CC(C(=O)OC1CC2CCC(C1)N2Cc1ccccc1)c1ccc(Br)cc1` (configuration not stated), in assay [2], the ED50 was found to be 28 mg/kg. Also, in the assay listed under Mus musculus [3], the Analgesic efficacy stood at 34%. With `CCN1C2CCC1CC(OC(=O)C(C)c1ccc(Br)cc1)C2` (configuration not stated), in the assay listed under Mus musculus [5], the Analgesic efficacy entry is “inactive”.

Regarding `CC(C(=O)OC1CC2CCC(C1)N2)c1ccc(Br)cc1` (configuration not stated), the Analgesic efficacy entry in the assay filed under Mus musculus [1] was “inactive”. On the same count and under the same terms, to `CC(C(=O)OC1CC2CCC(C1)N2C)c1ccc(N(C)C)cc1` (configuration not stated) belongs “inactive”. In assay [2], `CC(C(=O)OC1CC2CCC(C1)N2C)c1ccc(F)cc1` (configuration not stated) returned an ED50 of 31 mg/kg. This molecule also gave an Analgesic efficacy in the assay filed under Mus musculus [3] of 79%.

With `CC(C(=O)OC1CC2CCC(C1)N2C)c1ccc(Br)cc1` (racemic), the Analgesic efficacy in the assay filed under Mus musculus [3] was 101%. Regarding `CCN1C2CCC1CC(OC(=O)C(CO)c1ccccc1)C2` (configuration not stated), in assay [2], the ED50 worked out at 7.3 mg/kg. Further, the Analgesic efficacy in the assay filed under Mus musculus [3] turned out to be 33%.

With `C[C@@H](C(=O)OC1CC2CCC(C1)N2C)c1ccccc1` (some centres not stated), the Analgesic efficacy result in the assay filed under Mus musculus [6] was “inactive”. For the molecule `CC(C(=O)OC1CC2CCC(C1)N2C)c1ccc(N)cc1` (configuration not stated), the 50% effect level in assay [2] (ED50) was put at a dose of 6 mg/kg. This molecule also returned an Analgesic efficacy in the assay filed under Mus musculus [3] of 41%.

`CN1[C@@H]2CC[C@H]1C[C@@H](OC(=O)C(CO)c1ccccc1)C2` (mixture of isomers): in assay [2], the ED50 came to 0.7 mg/kg. In the assay filed under Mus musculus [3], this molecule showed an Analgesic efficacy of 42%. As to `CCC(C(=O)OC1CC2CCC(C1)N2C)c1ccc(Br)cc1` (configuration not stated), it took a dose of 33 mg/kg to reach the 50% effect level in assay [2] (ED50). For the same molecule, the Analgesic efficacy in the assay listed under Mus musculus [3] came out at 81%.

As for `CCN(CC)CCOC(=O)C(C)c1ccc(Br)cc1` (configuration not stated), the Analgesic efficacy entry in the assay filed under Mus musculus [1] is “inactive”. Molecule `CC(C(=O)OC1CC2CCC(C1)N2C)c1ccccc1` (racemic) yielded an ED50 in assay [2] of 5 mg/kg. In the assay filed under Mus musculus [3], this molecule came in with an Analgesic efficacy of 35%. In the same order, the values of `CC(C(=O)OC1CC2CCC(C1)N2C)c1ccc(Br)cc1` (stereo in doubt; (-)-19) are 16 mg/kg and 83%.

With `COc1ccc(C(CO)C(=O)OC2CC3CCC(C2)N3C)cc1` (configuration not stated), the Analgesic efficacy entry in the assay listed under Mus musculus [1] is “inactive”. Still for that read-out and setting: to `CC(Cc1ccc(Cl)cc1)C(=O)OC1CC2CCC(C1)N2C` (configuration not stated) belongs “inactive”; to `CN1[C@@H]2CC[C@H]1C[C@H](OC(=O)[C@H](CO)c1ccccc1)C2`, “inactive”. For `CN(C)CCCOC(=O)C(CO)c1ccccc1.O=C(O)C(Oc1ccccc1)C(Oc1ccccc1)C(=O)O` (configuration not stated), the Analgesic efficacy entry in the assay listed under Mus musculus [1] was “inactive”. In turn, `CC(C(=O)OC1CC2CCC(C1)N2C)c1ccc([N+](=O)[O-])cc1` (configuration not stated) came in with an ED50 in assay [2] of 18 mg/kg. Also, in the assay listed under Mus musculus [3], the Analgesic efficacy is 38%.

`CC(COC1CC2CCC(C1)N2C)c1ccc(Br)cc1` (configuration not stated) displayed an ED50 in assay [2] of 32 mg/kg. This molecule came in with an Analgesic efficacy in the assay listed under Mus musculus [3] of 45%. `CC(C(=O)OC1CC2CCC(C1)N2C)c1cccs1` (configuration not stated) gave an ED50 in assay [2] of 5.4 mg/kg. This molecule also gave an Analgesic efficacy in the assay filed under Mus musculus [3] of 21%.

`COc1ccc(C(C)C(=O)OC2CC3CCC(C2)N3C)cc1` (configuration not stated) returned an ED50 in assay [2] of 32 mg/kg. The same molecule had an Analgesic efficacy in the assay listed under Mus musculus [3] of 97%.

The molecule `CC(C(=O)OC1CC2CCC(C1)N2C)c1ccccc1Br` (configuration not stated) returned a median effective dose (ED50) in assay [2] of 30 mg/kg. In the assay filed under Mus musculus [3], this molecule showed an Analgesic efficacy of 62%. In the same order, the values of `O=C(OC1CC2CCC(C1)N2)C(CO)c1ccccc1` (configuration not stated) are 5 mg/kg and 35%. Taken in the same sequence, the figures for `CC(C(=O)OC1CC2CCC(C1)N2C)c1ccc(Cl)c(Cl)c1` (configuration not stated) were 1 mg/kg and 42%. In the same order, the values of `CC(C(=O)OC1CC2CCC(C1)N2C)c1ccccc1Cl` (configuration not stated) are 36 mg/kg and 83%.

`CC(C)Cc1ccc(C(C)C(=O)OC2CC3CCC(C2)N3C)cc1` (configuration not stated) returned an ED50 in assay [2] of 27 mg/kg. The same molecule came in with an Analgesic efficacy in the assay listed under Mus musculus [3] of 40%.

The record behind these values is ChEMBL document CHEMBL1127532, “Presynaptic cholinergic modulators as potent cognition enhancers and analgesic drugs. 1. Tropic and 2-phenylpropionic acid esters” (J Med Chem, 1994).
